Active and inactive are the calls of the source. The rule behind the calls is not given here.
How the values were obtained:
hERG (KCNH2) = hERG (KCNH2) (Homo sapiens, UniProt Q12809); assay: Inhibition of human ERG at 10 uM by whole cell patch-clamp technique
Method in brief: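 hERG current recorded by whole-cell patch clamp; one experiment run in duplicate.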

[1] = target: T1, Androgen receptor (Homo sapiens) (UniProt P10275); settings: HeLa
T1 sequence (whole entry): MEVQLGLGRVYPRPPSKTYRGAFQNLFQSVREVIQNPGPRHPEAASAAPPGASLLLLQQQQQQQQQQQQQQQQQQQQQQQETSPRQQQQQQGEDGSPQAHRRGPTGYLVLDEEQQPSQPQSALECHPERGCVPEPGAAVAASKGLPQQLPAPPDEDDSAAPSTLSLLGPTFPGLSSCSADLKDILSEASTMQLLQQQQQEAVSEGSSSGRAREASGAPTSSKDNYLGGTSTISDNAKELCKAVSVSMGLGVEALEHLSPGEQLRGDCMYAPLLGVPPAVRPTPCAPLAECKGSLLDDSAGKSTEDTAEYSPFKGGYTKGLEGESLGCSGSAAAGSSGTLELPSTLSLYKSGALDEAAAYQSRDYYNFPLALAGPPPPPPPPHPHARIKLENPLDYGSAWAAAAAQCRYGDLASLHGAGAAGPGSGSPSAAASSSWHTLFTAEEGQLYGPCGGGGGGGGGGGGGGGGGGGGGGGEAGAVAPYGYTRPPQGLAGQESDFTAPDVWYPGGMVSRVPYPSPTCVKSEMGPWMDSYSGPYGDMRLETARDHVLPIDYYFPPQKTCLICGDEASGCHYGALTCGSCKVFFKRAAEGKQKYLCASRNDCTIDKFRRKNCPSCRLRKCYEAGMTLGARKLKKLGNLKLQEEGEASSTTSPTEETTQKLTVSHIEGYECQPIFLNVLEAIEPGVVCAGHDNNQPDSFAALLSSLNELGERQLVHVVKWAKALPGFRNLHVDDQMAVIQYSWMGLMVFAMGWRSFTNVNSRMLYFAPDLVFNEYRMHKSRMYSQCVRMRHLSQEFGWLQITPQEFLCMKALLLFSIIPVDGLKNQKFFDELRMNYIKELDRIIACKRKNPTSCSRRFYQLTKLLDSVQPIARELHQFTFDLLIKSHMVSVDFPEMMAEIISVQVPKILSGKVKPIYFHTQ

Mus musculus [2] = organism: Mus musculus; assay: Antiandrogenic activity in castrated mouse assessed as reduction in wet weight gain of seminal vesicle; assay type: functional
Method in brief: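 Castrated mice, n = 4 or 5 per group; antiandrogenic activity read as change in seminal vesicle wet weight.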

[3] = Membrane permeability by PAMPA assay; assay type: ADME; settings: read-out: permeability
[4] = Metabolic stability in human liver microsomes assessed as compound remaining after 15 mins by LC-MS/MS analysis; assay type: ADME, Microsome; settings: read-out: Stability
Method in brief: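 Human liver microsomes in phosphate buffer (pH 7.4) with NADPH added. Percent of parent compound remaining measured after 15 min.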

Androgen receptor = target: T2, Androgen receptor (Homo sapiens, UniProt P10275); assay: Antagonist activity at human AR expressed in human HeLa cells co-transfected with MMTV-Luc-Hyg after 48 hrs by transient-luciferase reporter gene assay; assay type: functional, cell-based
T2 sequence (P10275 whole entry): T1 sequence (whole entry)

Mus musculus [5] = assay: Inhibition of prostate specific antigen production in human bicalutamide-resistant LNCAP cells xenografted SCID mouse at 10 mg/kg, po qd for seven cycles of 5 days on and 2 days off measured on day 17; assay type: functional, organism-based; parameters: dose 10 mg/kg
Method in brief: (§1)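 LNCaP-BC2 cells (2 × 10^6) inoculated subcutaneously into castrated 6-week-old male SCID mice. Randomised at tumour size 90–400 mm3, n = 5 per group. Oral dosing once daily in 5% gum arabic at 10 mL/kg, seven cycles of 5 days on and 2 days off. Tumour size and plasma PSA measured after 17 days. PSA expressed as day 17 level relative to day 0 level.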

Canis familiaris = assay: Cardiotoxicity in anesthetized dog assessed as QT prolongation by electrocardiographic analysis; assay type: toxicity, organism-based, Canis lupus familiaris; settings: in vivo
Mus musculus [6] = assay: Inhibition of prostate specific antigen production in human bicalutamide-resistant LNCAP cells xenografted SCID mouse at 100 mg/kg, po qd for seven cycles of 5 days on and 2 days off measured on day 17; assay type: functional, organism-based; parameters: dose 100 mg/kg; method in brief: as §1
LNCaP [7] = assay: Antitumor activity against human bicalutamide-resistant LNCAP cells xenografted in SCID mouse assessed as inhibition of tumor growth at 100 mg/kg, po qd for seven cycles of 5 days on, 2 days off; assay type: functional, organism-based; parameters: dose 100 mg/kg; method in brief: as §1
LNCaP [8] = assay: Antitumor activity against human bicalutamide-resistant LNCAP cells xenografted in SCID mouse assessed as inhibition of tumor growth at 10 mg/kg, po qd for seven cycles of 5 days on, 2 days off; assay type: functional, organism-based; parameters: dose 10 mg/kg; method in brief: as §1
[9] = Metabolic stability in monkey liver microsomes assessed as compound remaining after 30 mins by LC-MS/MS analysis; assay type: ADME, Macaca mulatta, Microsome; settings: rhesus monkey, read-out: Stability
[10] = Metabolic stability in dog liver microsomes assessed as compound remaining after 30 mins by LC-MS/MS analysis; assay type: ADME, Canis lupus familiaris, Microsome; settings: read-out: Stability
[11] = Metabolic stability in human liver microsomes assessed as compound remaining after 30 mins by LC-MS/MS analysis; assay type: ADME, Microsome; settings: read-out: Stability
[12] = Metabolic stability in rat liver microsomes assessed as compound remaining after 30 mins by LC-MS/MS analysis; assay type: ADME, Microsome; settings: read-out: Stability
[13] = Metabolic stability in mouse liver microsomes assessed as compound remaining after 30 mins by LC-MS/MS analysis; assay type: ADME, Microsome; settings: read-out: Stability

Sequence of hERG (KCNH2) (Q12809 whole entry): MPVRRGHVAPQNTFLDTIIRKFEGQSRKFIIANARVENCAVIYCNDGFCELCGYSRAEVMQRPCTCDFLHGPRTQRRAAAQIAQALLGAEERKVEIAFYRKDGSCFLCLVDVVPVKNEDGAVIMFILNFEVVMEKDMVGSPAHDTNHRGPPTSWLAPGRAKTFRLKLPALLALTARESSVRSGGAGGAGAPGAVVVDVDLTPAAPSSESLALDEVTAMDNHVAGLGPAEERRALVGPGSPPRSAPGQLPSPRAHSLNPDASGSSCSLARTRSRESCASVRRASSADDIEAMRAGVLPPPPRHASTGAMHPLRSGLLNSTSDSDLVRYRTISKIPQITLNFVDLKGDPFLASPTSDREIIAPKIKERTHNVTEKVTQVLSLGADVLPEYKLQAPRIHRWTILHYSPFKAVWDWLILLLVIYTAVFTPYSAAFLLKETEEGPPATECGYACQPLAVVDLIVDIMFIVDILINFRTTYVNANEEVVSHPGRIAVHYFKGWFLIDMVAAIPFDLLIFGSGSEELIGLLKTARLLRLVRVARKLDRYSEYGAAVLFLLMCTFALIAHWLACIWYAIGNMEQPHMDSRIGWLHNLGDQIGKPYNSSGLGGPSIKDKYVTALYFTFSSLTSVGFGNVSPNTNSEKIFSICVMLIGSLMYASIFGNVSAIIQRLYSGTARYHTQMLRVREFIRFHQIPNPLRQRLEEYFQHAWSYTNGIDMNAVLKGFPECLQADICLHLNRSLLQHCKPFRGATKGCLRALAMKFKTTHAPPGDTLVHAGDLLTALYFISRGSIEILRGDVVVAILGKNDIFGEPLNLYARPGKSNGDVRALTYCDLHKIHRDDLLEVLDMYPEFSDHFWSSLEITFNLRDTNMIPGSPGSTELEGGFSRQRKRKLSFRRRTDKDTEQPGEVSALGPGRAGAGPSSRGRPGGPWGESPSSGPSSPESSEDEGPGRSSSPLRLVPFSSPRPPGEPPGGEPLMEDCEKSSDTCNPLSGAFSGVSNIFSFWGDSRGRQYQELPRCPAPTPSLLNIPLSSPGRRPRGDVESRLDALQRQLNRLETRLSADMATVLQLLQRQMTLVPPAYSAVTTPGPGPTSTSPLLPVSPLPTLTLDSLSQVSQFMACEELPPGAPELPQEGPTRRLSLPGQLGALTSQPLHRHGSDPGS

CC1(C)C(=O)N(c2ccc(C#N)c(C(F)(F)F)c2)C(=S)N1c1cncc(S(N)(=O)=O)c1
inhibition at 10 µM (hERG (KCNH2)): 33%
EC5 [1]: > 10 µM
ED50 (Mus musculus [2]; Mus musculus, read-out: ED50): 6 mg/kg
Papp [3]: 14 ×10⁻⁶ cm/s
remaining at 0.25 h [4]: 95%
IC50 (Androgen receptor): 1000 nM

CC1(C)C(=O)N(c2ccc(C#N)c(Cl)c2)C(=S)N1CCCS(N)(=O)=O
inhibition at 10 µM (hERG (KCNH2)): 17%
EC5 [1]: > 10 µM
ED50 (Mus musculus [2]; Mus musculus, read-out: ED50): 10 mg/kg
Papp [3]: 25 ×10⁻⁶ cm/s
remaining at 0.25 h [4]: 100%

CC1(C)C(=O)N(c2ccc(C#N)c(C(F)(F)F)c2)C(=S)N1c1cccc(S(N)(=O)=O)n1
inhibition at 10 µM (hERG (KCNH2)): 10%
EC5 [1]: > 10 µM
inhibition (Mus musculus [5]): Active
Activity (Canis familiaris): Non-toxic
ED50 (Mus musculus [2]; Mus musculus, read-out: ED50): 7 mg/kg
Papp [3]: 14 ×10⁻⁶ cm/s
remaining at 0.25 h [4]: 94%
inhibition (Mus musculus [6]): Active
IC50 (Androgen receptor): 700 nM
inhibition (LNCaP [7]): Active
inhibition (LNCaP [8]): Active

CC1(C)C(=O)N(c2ccc(C#N)c(C(F)(F)F)c2)C(=S)N1c1ccnc(S(N)(=O)=O)c1
inhibition at 10 µM (hERG (KCNH2)): 0%
EC5 [1]: > 10 µM
Papp [3]: 12 ×10⁻⁶ cm/s
remaining at 0.25 h [4]: 97%
IC50 (Androgen receptor): 1000 nM

CC1(C)C(=O)N(c2ccc(C#N)c(Cl)c2)C(=S)N1c1cccc(S(N)(=O)=O)n1
inhibition at 10 µM (hERG (KCNH2)): 26%
EC5 [1]: > 10 µM
ED50 (Mus musculus [2]; Mus musculus, read-out: ED50): 6 mg/kg
Papp [3]: 1.3 ×10⁻⁶ cm/s
remaining at 0.25 h [4]: 100%
IC50 (Androgen receptor): 600 nM

CC1(C)C(=O)N(c2ccc(C#N)c(C(F)(F)F)c2)C(=S)N1c1cccc(S(N)(=O)=O)c1
inhibition at 10 µM (hERG (KCNH2)): 41%
EC5 [1]: > 10 µM
ED50 (Mus musculus [2]; Mus musculus, read-out: ED50): 63 mg/kg
Papp [3]: 8.1 ×10⁻⁶ cm/s
remaining at 0.25 h [4]: 100%
IC50 (Androgen receptor): 300 nM

CC1(C)C(=O)N(c2ccc(C#N)c(Cl)c2)C(=S)N1c1cncc(S(N)(=O)=O)c1
inhibition at 10 µM (hERG (KCNH2)): 52%
EC5 [1]: > 10 µM
Papp [3]: 13 ×10⁻⁶ cm/s
remaining at 0.25 h [4]: 95%
IC50 (Androgen receptor): 2000 nM

CC1(C)C(=O)N(c2ccc(C#N)c(Cl)c2)C(=S)N1c1cccc(S(N)(=O)=O)c1
inhibition at 10 µM (hERG (KCNH2)): 58%
EC5 [1]: > 10 µM
ED50 (Mus musculus [2]; Mus musculus, read-out: ED50): 84 mg/kg
Papp [3]: 1.6 ×10⁻⁶ cm/s
remaining at 0.25 h [4]: 100%

CC1(C)NC(=S)N(c2ccc(C#N)c(Cl)c2)C1=O
EC5 [1]: 0.0002 µM
remaining at 0.5 h [9]: 0.027%
remaining at 0.5 h [10]: < 0.001%
remaining at 0.5 h [11]: 0.022%
remaining at 0.5 h [12]: 0.075%
remaining at 0.5 h [13]: 0.038%

CC(O)(CS(=O)(=O)c1ccc(F)cc1)C(=O)Nc1ccc(C#N)c(C(F)(F)F)c1 (configuration not stated) [BICALUTAMIDE]
inhibition at 10 µM (hERG (KCNH2)): 7.4%
inhibition (Mus musculus [5]): inactive
ED50 (Mus musculus [2]): 3 mg/kg
remaining at 0.25 h [4]: 99%
inhibition (Mus musculus [6]): inactive
inhibition (LNCaP [7]): inactive
inhibition (LNCaP [8]): inactive

CC1(C)NC(=S)N(c2ccc(C#N)c(C(F)(F)F)c2)C1=O
EC5 [1]: 0.001 µM
remaining at 0.5 h [9]: < 0.001%
remaining at 0.5 h [10]: < 0.001%
remaining at 0.5 h [11]: < 0.001%
remaining at 0.5 h [12]: < 0.001%
remaining at 0.5 h [13]: < 0.001%

CC1(C)C(=O)N(c2ccc(C#N)c(C(F)(F)F)c2)C(=S)N1c1ccccc1
EC5 [1]: 3 µM
Papp [3]: 0.69 ×10⁻⁶ cm/s
remaining at 0.25 h [4]: 80%
IC50 (Androgen receptor): 200 nM
